The test addresses Sodium-dependent noradrenaline transporter (Homo sapiens, UniProt P23975). Description: Displacement of [3H]nisoxetine from human NET expressed in COS7 cells. It counts as cell-based. The following applies: COS-7. The method, boiled down:
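Membranes from COS-7 cells transfected with human NET were incubated with [3H]nisoxetine (4.3 nM) with or without peptide (1 nM to 100 μM, triplicate) for 1 h at RT. Filter-retained radioactivity was counted by liquid scintillation, and values are given as pIC50. Data are means of 2–5 experiments in triplicate; peptide concentration was set by calibrated HPLC at 214 nm.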
A general note: Loss of bound radioactivity is the signal in a displacement assay; it reports binding, not function.

These results are taken from ChEMBL document CHEMBL1154792, “chi-Conopeptide pharmacophore development: toward a novel class of norepinephrine transporter inhibitor (Xen2174) for pain” (J Med Chem, 2009).

Activity calls are given as the source filed them. The calls are words filed in the database; no cut-off is given here.

Sodium-dependent noradrenaline transporter, sequence (P23975 whole entry): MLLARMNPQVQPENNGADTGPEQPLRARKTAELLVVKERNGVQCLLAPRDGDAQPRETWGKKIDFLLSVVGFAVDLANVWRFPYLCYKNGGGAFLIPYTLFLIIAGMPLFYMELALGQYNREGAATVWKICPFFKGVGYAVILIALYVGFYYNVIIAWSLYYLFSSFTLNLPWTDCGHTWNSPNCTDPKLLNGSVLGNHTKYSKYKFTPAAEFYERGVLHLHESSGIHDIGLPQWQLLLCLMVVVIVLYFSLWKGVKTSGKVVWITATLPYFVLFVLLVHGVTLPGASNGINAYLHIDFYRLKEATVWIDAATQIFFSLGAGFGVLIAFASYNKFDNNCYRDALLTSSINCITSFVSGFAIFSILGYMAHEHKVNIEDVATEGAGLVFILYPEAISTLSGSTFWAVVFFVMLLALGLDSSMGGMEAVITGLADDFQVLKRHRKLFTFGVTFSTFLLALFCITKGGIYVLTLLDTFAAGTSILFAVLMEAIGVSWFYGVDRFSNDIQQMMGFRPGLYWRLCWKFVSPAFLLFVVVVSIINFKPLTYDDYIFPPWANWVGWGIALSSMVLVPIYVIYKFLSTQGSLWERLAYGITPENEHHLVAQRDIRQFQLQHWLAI

Regarding `CC(C)C[C@@H]1NC(=O)[C@H](CCCCN)NC(=O)[C@H](Cc2ccc(O)cc2)NC(=O)CNC(=O)C[C@@H]2CSSC[C@H](CC(=O)N[C@@H](Cc3cnc[nH]3)C(=O)N3CC[C@H](O)[C@H]3C(=O)N[C@H](CC(=O)O)CSSC[C@H](NC(=O)[C@@H](NC(=O)CNC(=O)[C@@H]3CCC(=O)N3)C(C)C)CC(=O)N2)NC1=O`, the result was inactive.
